Reference: ChEMBL document CHEMBL2434843, “Synthesis and evaluation of α-ketotriazoles and α,β-diketotriazoles as inhibitors of Mycobacterium tuberculosis” (Eur J Med Chem, 2013)
Converted amounts (≈) assume the structure as drawn.

Assays:
[1] = Cytotoxicity against human GM637 cells after 4 days by WST-1 assay; format: cell-based; conditions: GM637, 96 h
How it was run: (§1)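 Cells were cultured in DMEM with 10% fetal calf serum and seeded at 3000 per well. After 24 h they were treated with 100 nM to 50 μM compound, 8 replicates per concentration, for 4 days. Viability was read by WST-1 and reported as IC50.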

HCT-116 = test: Cytotoxicity against human HCT116 cells after 4 days by WST-1 assay; format: functional, cell-based; conditions: HCT-116, 96 h; how it was run: as §1
[2] = tested on: Mycobacterium tuberculosis; test: Antitubercular activity against Mycobacterium tuberculosis H37Rv assessed as growth inhibition after 21 days by micro-broth dilution method; format: functional; conditions: 504 h
[3] = tested on: Mycobacterium tuberculosis; test: Antitubercular activity against Mycobacterium tuberculosis H37Rv assessed as growth inhibition; format: functional
How it was run: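 M. tuberculosis H37Rv grown at 37 °C in Middlebrook 7H9 with 0.05% Tween 80, or on 7H11 agar with OADC. Culture dilutions of about 10^5-10^6 cfu/ml were streaked onto 7H11 plates holding 0.25 µg/mL to 40 µg/mL drug. Plates were incubated at 37 °C for about 21 days, and MIC was read from visual growth.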

| Structure (SMILES) | IC50 [1] | IC50 (HCT-116) | MIC [2] | MIC [3] |
| --- | --- | --- | --- | --- |
| COc1cc(Cn2cc(C(=O)C(=O)c3ccc([N+](=O)[O-])cc3)nn2)cc(OC)c1 | > 50 µM | > 50 µM | 161 µM (≈ 64 µg/mL) |  |
| O=C(C(=O)c1ccc(Cl)cc1Cl)c1cn(CCc2ccccc2)nn1 | > 50 µM | > 50 µM | 13.4 µM (≈ 5.01 µg/mL) |  |
| COc1cc(Cn2cc(C(=O)C(=O)c3ccccc3OC)nn2)cc(OC)c1 | > 50 µM | > 50 µM | 21 µM (≈ 8.01 µg/mL) |  |
| O=C(Cc1ccccc1)c1cn(Cc2ccccc2)nn1 | > 50 µM | > 50 µM |  |  |
| NNC(=O)c1ccncc1 [ISONIAZID] |  |  | 0.4 µM (≈ 0.0549 µg/mL) |  |
| O=C(C(=O)c1cn(Cc2ccc([N+](=O)[O-])cc2)nn1)c1ccccc1 | > 50 µM | > 50 µM | 11.9 µM (≈ 4 µg/mL) |  |
| COc1cc(Cn2cc(C(=O)C(=O)c3ccccc3)nn2)cc(OC)c1 | > 50 µM | > 50 µM | 11.4 µM (≈ 4 µg/mL) |  |
| Cc1cc(C)cc(Cn2cc(C(=O)C(=O)c3ccccc3)nn2)c1 | > 50 µM | > 50 µM | 50 µM (≈ 16 µg/mL) |  |
| O=C(C(=O)c1ccc(Cl)cc1Cl)c1cn(Cc2ccc([N+](=O)[O-])cc2)nn1 | > 50 µM | > 50 µM | 79 µM (≈ 32 µg/mL) |  |
| COc1ccc(CCn2cc(C(=O)Cc3ccc(OC)cc3)nn2)cc1 |  |  | > 91.1 µM |  |
| O=C(C(=O)c1cn(Cc2ccccc2)nn1)c1ccccc1 | > 50 µM | > 50 µM | 172 µM (≈ 50 µg/mL) |  |
| CCCCCCCCn1cc(C(=O)Cc2ccc(Cl)cc2Cl)nn1 |  |  | 20.9 µM (≈ 7.7 µg/mL) |  |
| COc1ccc(C(=O)C(=O)c2cn(CCc3ccccc3)nn2)cc1 | > 50 µM | > 50 µM | > 95.4 µM |  |
| COc1ccc(CC(=O)c2cn(CCc3ccccc3)nn2)cc1 |  |  | > 112 µM |  |
| O=C(Cc1ccccc1)c1cn(Cc2ccc([N+](=O)[O-])cc2)nn1 | > 50 µM | > 50 µM |  |  |
| O=C(Cc1ccc(Cl)cc1Cl)c1cn(CCc2ccccc2)nn1 |  |  | > 88.8 µM |  |
| COc1ccc(C(=O)C(=O)c2cn(Cc3ccccc3)nn2)cc1 | > 50 µM | > 50 µM | 7.6 µM (≈ 2.44 µg/mL) |  |
| O=C(C(=O)c1ccc(Cl)cc1Cl)c1cn(Cc2ccccc2)nn1 | > 50 µM | > 50 µM | 6.9 µM (≈ 2.49 µg/mL) |  |
| COc1ccccc1C(=O)C(=O)c1cn(Cc2ccccc2)nn1 | > 50 µM | > 50 µM | 12.4 µM (≈ 4 µg/mL) |  |
| COc1ccc(CCn2cc(C(=O)C(=O)c3ccc(OC)cc3)nn2)cc1 |  |  | > 87.6 µM |  |
| O=C(C(=O)c1cn(Cc2ccccc2)nn1)c1ccc([N+](=O)[O-])cc1 | > 50 µM | > 50 µM | 95.1 µM (≈ 32 µg/mL) |  |
| O=C(Cc1ccc(Cl)cc1Cl)c1cn(Cc2ccccc2)nn1 | > 50 µM | > 50 µM |  |  |
| COc1cc(Cn2cc(C(=O)C(=O)c3ccc(Cl)cc3Cl)nn2)cc(OC)c1 | > 50 µM | > 50 µM | 9.51 µM (≈ 4 µg/mL) |  |
| CCCCCCCCn1cc(C(=O)C(=O)c2ccccc2)nn1 |  |  | 51 µM (≈ 16 µg/mL) |  |
| COC(=O)c1ccc(Cn2cc(C(=O)C(=O)c3ccc(Cl)cc3Cl)nn2)o1 |  |  | 39.2 µM (≈ 16 µg/mL) |  |
| CCCCCCCCc1cn(CC(=O)OCC)nn1 |  |  |  | 1.9 µg/mL (≈ 7.11 µM) |
| CCCCCCCCn1cc(C(=O)Cc2ccccc2)nn1 | > 50 µM | > 50 µM |  |  |
| CCCCCCCCn1cc(C(=O)C(=O)c2ccc(Cl)cc2Cl)nn1 | > 50 µM | > 50 µM | 80.7 µM (≈ 30.9 µg/mL) |  |
| O=C(C(=O)c1ccc(Cl)cc1Cl)c1cn(C2CCCCC2)nn1 |  |  | 43.7 µM (≈ 15.4 µg/mL) |  |
| Cc1cc(C)cc(Cn2cc(C(=O)Cc3ccccc3)nn2)c1 | > 50 µM | > 50 µM |  |  |
